Assay results as given in ChEMBL document CHEMBL1828575, “Design, synthesis and antiproliferative activities of biarylolefins based on polyhydroxylated and carbohydrate scaffolds” (Eur J Med Chem, 2011).

Key:
Assay type in all cases: functional
NCI-H23 = experiment: Cytotoxicity against human NCI-H23 cells assessed as cellular growth at 10 uM after 48 hrs by SRB assay
Procedure, shortened: (§1)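 NCI-60 panel lines grown in RPMI 1640 with 5% FBS and 2 mM L-glutamine. Plated at 5000–40,000 cells/well and preincubated 24 h at 37 °C, 5% CO₂, with time-zero plates fixed in TCA. Compounds, dissolved in DMSO and diluted in medium, were applied for 48 h. Cells were TCA-fixed (10% final for adherent, 16% for suspension) and stained with 0.4% SRB in 1% acetic acid. Dye was solubilised in 10 mM Tris base and read at 515 nm; growth was expressed as a percentage of untreated control.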

T47D = experiment: Antitumor activity against human T47D cells after 48 hrs by SRB assay
Procedure, shortened: (§2)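 NCI60 panel cells grown in RPMI 1640 with 5% FBS and 2 mM L-glutamine, plated at 5000–40,000 cells/well and preincubated 24 h at 37 °C, 5% CO₂. Compound was added from DMSO at five concentrations, 10-fold or 1/2 log dilutions, then incubated 48 h.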

CCRF-CEM = experiment: Cytotoxicity against human CCRF-CEM cells assessed as cellular growth at 10 uM after 48 hrs by SRB assay
Procedure, shortened: (§3)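 NCI60 single-dose screen of cells in RPMI 1640 with 5% FBS and 2 mM L-glutamine, preincubated 24 h at 37 °C, 5% CO₂. Cells were then exposed 48 h to compound added from DMSO stock. TCA-fixed, stained with 0.4% SRB in 1% acetic acid, dye solubilised in 10 mM Tris base and read at 515 nm. Growth is given as percent of untreated control.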

SF-268 = experiment: Antitumor activity against human SF268 cells after 48 hrs by SRB assay; settings: SF-268, 48 h
Procedure, shortened: (§4)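 NCI60 panel in RPMI 1640 with 5% FBS and 2 mM L-glutamine. Cells were plated at 5000–40,000/well by doubling time, held 24 h, then time-zero plates were TCA-fixed. Five concentrations (10-fold or half-log dilutions of DMSO stocks) were applied for 48 h at 37 °C, 5% CO2. Cells were fixed with cold TCA (10% final adherent, 16% suspension) and stained with 0.4% SRB. Bound dye was dissolved in 10 mM Tris and read at 515 nm. GI50, TGI and LC50 were calculated per line.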

UO-31 [1] = experiment: Cytotoxicity against human UO31 cells assessed as cellular growth at 10 uM after 48 hrs by SRB assay; procedure, shortened: as §1
NCI-H460 = experiment: Cytotoxicity against human NCI-H460 cells assessed as cellular growth at 10 uM after 48 hrs by SRB assay; procedure, shortened: as §1
Malme-3M = experiment: Antitumor activity against human MALME-3M cells after 48 hrs by SRB assay; procedure, shortened: as §4
SNB-75 = experiment: Cytotoxicity against human SNB75 cells assessed as cellular growth at 10 uM after 48 hrs by SRB assay; procedure, shortened: as §1
CAKI-1 = experiment: Cytotoxicity against human Caki1 cells assessed as cellular growth at 10 uM after 48 hrs by SRB assay; procedure, shortened: as §3
MDA-MB-435 = experiment: Antitumor activity against human MDA-MB-435 cells after 48 hrs by SRB assay; settings: MDA-MB-435, 48 h; procedure, shortened: as §4
M14 = experiment: Cytotoxicity against human M14 cells assessed as cellular growth at 10 uM after 48 hrs by SRB assay; procedure, shortened: as §3
OVCAR-8 = experiment: Cytotoxicity against human OVCAR8 cells assessed as cellular growth at 10 uM after 48 hrs by SRB assay; procedure, shortened: as §1
HL-60(TB) = experiment: Antitumor activity against human HL-60(TB) cells after 48 hrs by SRB assay; settings: HL-60, 48 h
Procedure, shortened: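 NCI60 screen: cells grown in RPMI 1640 with 5% FBS and 2 mM L-glutamine, plated at 5000–40,000 cells/well by doubling time, preincubated 24 h at 37 °C with 5% CO2. Compounds were diluted from DMSO stocks and given for 48 h, at five concentrations for dose response. A time-zero plate was TCA-fixed. Cells were TCA-fixed, stained with 0.4% SRB and read at 515 nm, with growth expressed relative to untreated controls.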

SK-MEL-28 = experiment: Antitumor activity against human SK-MEL-28 cells after 48 hrs by SRB assay; settings: SK-MEL-28, 48 h; procedure, shortened: as §2
SNB-19 = experiment: Antitumor activity against human SNB19 cells after 48 hrs by SRB assay; settings: SNB-19, 48 h; procedure, shortened: as §2
HCT-15 = experiment: Cytotoxicity against human HCT15 cells assessed as cellular growth at 10 uM after 48 hrs by SRB assay; procedure, shortened: as §3
HOP-92 = experiment: Antitumor activity against human HOP92 cells after 48 hrs by SRB assay; settings: HOP-92, 48 h; procedure, shortened: as §4
SK-OV-3 = experiment: Antitumor activity against human SKOV3 cells after 48 hrs by SRB assay; settings: SK-OV-3, 48 h; procedure, shortened: as §2
HCT-116 = experiment: Cytotoxicity against human HCT116 cells assessed as cellular growth at 10 uM after 48 hrs by SRB assay; procedure, shortened: as §3
SF-295 = experiment: Cytotoxicity against human SF295 cells assessed as cellular growth at 10 uM after 48 hrs by SRB assay; procedure, shortened: as §1
[2] = Antitumor activity against human Hs 578T cells after 48 hrs by SRB assay; procedure, shortened: as §4
HOP-62 = experiment: Cytotoxicity against human HOP62 cells assessed as cellular growth at 10 uM after 48 hrs by SRB assay; procedure, shortened: as §3
UO-31 [3] = experiment: Antitumor activity against human UO31 cells after 48 hrs by SRB assay; settings: UO-31, 48 h; procedure, shortened: as §2
[4] = read-out: LC50 (the source's name)
[5] = read-out: pLC50 (the source's name) (converted)

With `COc1ccc(/C(=C2/O[C@@H]([C@H]3COC(C)(C)O3)[C@H]3OC(C)(C)O[C@@H]23)c2cc(OC)c(OC)c(OC)c2)cc1O` the Activity (NCI-H23) was 72.29%, the GI50 (T47D; read-out: GI50) was 2.51 µM and the CC50 (T47D; [4]) was > 100 µM. For the same compound, the TGI (T47D; read-out: TGI) was > 100 µM, the GI50 (T47D; read-out: pGI50 (converted)) was 25.1 µM and the CC50 (T47D; [5]) was > 100 µM. For the same compound, the TGI (T47D; read-out: pTGI (converted)) was > 100 µM, the Activity (CCRF-CEM) was 47.94% and the LC50 (concentration killing 50% of cells relative to time zero) (SF-268) was > 100 µM. It also gave a GI50 (SF-268; read-out: GI50) of 6.95 µM, a TGI (SF-268; read-out: TGI) of 31.4 µM and a GI50 (SF-268; read-out: pGI50 (converted)) of 6.92 µM. The CC50 (SF-268; [5]) was > 100 µM, the TGI (SF-268; read-out: pTGI (converted)) was 31.6 µM and the Activity (UO-31 [1]) was 49.1%. The Activity (NCI-H460) was 79.36%, the GI50 (Malme-3M) was 5.46 µM and the LC50 (concentration killing 50% of cells present at time zero) (Malme-3M) was > 100 µM. For the same compound, the TGI (Malme-3M) was > 100 µM, the Activity (SNB-75) was 6.11% and the Activity (CAKI-1) was 93.05%. For the same compound, the GI50 (MDA-MB-435) was 1.48 µM, the TGI (MDA-MB-435) was 3.7 µM and the CC50 (MDA-MB-435; [4]) was > 100 µM. It also gave an Activity (M14) of 7.95%, an Activity (OVCAR-8) of 68.27% and a GI50 (HL-60(TB); read-out: GI50) of 3.39 µM. For the same compound, the CC50 (HL-60(TB); [4]) was > 100 µM, the TGI (HL-60(TB); read-out: TGI) was 23.3 µM and the GI50 (HL-60(TB); read-out: pGI50 (converted)) was 3.39 µM. The CC50 (HL-60(TB); [5]) was > 100 µM, the TGI (HL-60(TB); read-out: pTGI (converted)) was 23.4 µM and the LC50 (50% lethal concentration) (SK-MEL-28) was > 100 µM. The GI50 (SK-MEL-28; read-out: GI50) was 5.45 µM, the TGI (SK-MEL-28; read-out: TGI) was > 100 µM and the GI50 (SK-MEL-28; read-out: pGI50 (converted)) was 5.5 µM. For the same compound, the CC50 (SK-MEL-28; [5]) was > 100 µM, the TGI (SK-MEL-28; read-out: pTGI) was > 100 µM and the GI50 (SNB-19) was 4.28 µM. The TGI (SNB-19) was > 100 µM, the CC50 (SNB-19; [4]) was > 100 µM and the Activity (HCT-15) was 26.94%. The GI50 (HOP-92) was 5.45 µM, the TGI (HOP-92) was 31.8 µM and the CC50 (HOP-92; [4]) was > 100 µM. The GI50 (SK-OV-3; read-out: GI50) was 4.11 µM, the CC50 (SK-OV-3; [4]) was > 100 µM and the TGI (SK-OV-3; read-out: TGI) was 3.85 µM. The GI50 (SK-OV-3; read-out: pGI50 (converted)) was 4.68 µM, the CC50 (SK-OV-3; [5]) was > 100 µM and the TGI (SK-OV-3; read-out: pTGI (converted)) was 18.6 µM. It also gave an Activity (HCT-116) of 53.99%, an Activity (SF-295) of 85.23% and a GI50 [2] of 2.83 µM. The TGI [2] was 7.88 µM, the CC50 [2, 4] was > 100 µM and the Activity (HOP-62) was 48.49%. For the same compound, the GI50 (UO-31 [3]; read-out: GI50) was 7.53 µM, the CC50 (UO-31 [3]; [4]) was > 100 µM and the TGI (UO-31 [3]; read-out: TGI) was 77.8 µM. The GI50 (UO-31 [3]; read-out: pGI50 (converted)) was 7.59 µM, the CC50 (UO-31 [3]; [5]) was > 100 µM and the TGI (UO-31 [3]; read-out: pTGI (converted)) was 77.6 µM.
